Test results: ChEMBL document CHEMBL1153439, “Design, synthesis, antimicrobial activity and molecular modeling studies of novel benzofuroxan derivatives against Staphylococcus aureus” (2009)
Converted amounts (≈) assume the structure as drawn.

How the values were obtained:
Format in all cases: functional
Staphylococcus aureus [1] = test: Antibacterial activity against Staphylococcus aureus ATCC 25923 after 18 hrs by phase 1 broth microdilution method; conditions: ATCC 25923, 18 h
Outline: (§1)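 Phase I: twofold serial dilutions in Tryptic Soy Broth, 96-well plates, concentrations […]. Stocks in DMSO/TSB 1:10 v/v, with final DMSO 5.0–0.01%. Inoculum was set to 0.5 McFarland, then diluted in saline and TSB. Plates ran 18 h at 35 °C. MIC is the lowest concentration without visible growth, in triplicate. Sterility was read at 24 and 48 h. Ampicillin, chloramphenicol and vancomycin were controls.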

Staphylococcus aureus [2] = test: Antibacterial activity against Staphylococcus aureus ATCC 25923 after 18 hrs by phase 2 broth microdilution method; conditions: ATCC 25923, 18 h
Outline: (§2)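 Phase II narrowed the phase I MIC in Tryptic Soy Broth. Stock was made at twice the phase I MIC, then diluted 10% stepwise with TSB through column 11. Final DMSO was 2.5–1.0%. Positive growth control wells received TSB. Inoculum was prepared as in phase I and plates were incubated 18 h at 35 °C.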

Staphylococcus aureus [3] = test: Antibacterial activity against multidrug-resistant Staphylococcus aureus 3SP/R33 after 18 hrs by phase 1 broth microdilution method; outline: as §1
Staphylococcus aureus [4] = test: Antibacterial activity against multidrug-resistant Staphylococcus aureus 3SP/R33 after 18 hrs by phase 2 broth microdilution method; outline: as §2
Staphylococcus aureus [5] = test: Antibacterial activity against multidrug-resistant vancomycin-intermediate Staphylococcus aureus VISA3 after 18 hrs phase 1 by broth microdilution method; outline: as §1
Staphylococcus aureus [6] = test: Antibacterial activity against multidrug-resistant vancomycin-intermediate Staphylococcus aureus VISA3 after 18 hrs phase 2 by broth microdilution method; outline: as §2
Staphylococcus aureus [7] = test: Antibacterial activity against Staphylococcus aureus ATCC 25923 after 18 hrs by broth microdilution method; conditions: ATCC 25923, 18 h
Outline: (§3)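 Broth microdilution in Tryptic Soy Broth in 96-well plates, with DMSO as solvent at no more than 5% of the total. Inoculum was set to 0.5 McFarland and diluted in saline and TSB. Plates were incubated 18 h at 35 °C. MIC is the lowest concentration without visible growth. The MIC was determined in two phases, the second narrowing the first.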

Staphylococcus aureus [8] = test: Antibacterial activity against multidrug-resistant Staphylococcus aureus 3SP/R33 after 18 hrs by broth microdilution method; outline: as §3
Staphylococcus aureus [9] = test: Antibacterial activity against multidrug-resistant vancomycin-intermediate Staphylococcus aureus VISA3 after 18 hrs by broth microdilution method; outline: as §3

Row | Compound | MIC (Staphylococcus aureus [1]) [µg/mL] | MIC (Staphylococcus aureus [2]) [µg/mL] | MIC (Staphylococcus aureus [3]) [µg/mL] | MIC (Staphylococcus aureus [4]) [µg/mL] | MIC (Staphylococcus aureus [5]) [µg/mL] | MIC (Staphylococcus aureus [6]) [µg/mL] | MIC (Staphylococcus aureus [7]) [µg/mL] | MIC (Staphylococcus aureus [8]) [µg/mL] | MIC (Staphylococcus aureus [9]) [µg/mL]
1 | Nc1ccc(C(=O)N/N=C/c2ccc3c(c2)no[n+]3[O-])cc1 | 10 (≈ 33.6 µM) | 15.3 (≈ 51.5 µM) | 10 (≈ 33.6 µM) | 15.3 (≈ 51.5 µM) | 10 (≈ 33.6 µM) | 15.3 (≈ 51.5 µM) |  |  | 
2 | O=C(N/N=C/c1ccc2c(c1)no[n+]2[O-])c1ccc(Cl)cc1 | 10 (≈ 31.6 µM) | 15.3 (≈ 48.3 µM) | 10 (≈ 31.6 µM) | 15.3 (≈ 48.3 µM) | 10 (≈ 31.6 µM) | 15.3 (≈ 48.3 µM) |  |  | 
3 | O=C(N/N=C/c1ccc2c(c1)no[n+]2[O-])c1ccc(Br)cc1 | 10 (≈ 27.7 µM) | 18 (≈ 49.8 µM) | 10 (≈ 27.7 µM) | 18 (≈ 49.8 µM) | 10 (≈ 27.7 µM) | 18 (≈ 49.8 µM) |  |  | 
4 | O=C(N/N=C/c1ccc2c(c1)no[n+]2[O-])c1ccc(I)cc1 | 20 (≈ 49 µM) | 23.6 (≈ 57.8 µM) | 20 (≈ 49 µM) | 23.6 (≈ 57.8 µM) | 20 (≈ 49 µM) | 23.6 (≈ 57.8 µM) |  |  | 
5 | Cc1ccc(C(=O)N/N=C/c2ccc3c(c2)no[n+]3[O-])cc1 | 20 (≈ 67.5 µM) | 21 (≈ 70.9 µM) | 20 (≈ 67.5 µM) | 21 (≈ 70.9 µM) | 20 (≈ 67.5 µM) | 21 (≈ 70.9 µM) |  |  | 
6 | N#Cc1ccc(C(=O)N/N=C/c2ccc3c(c2)no[n+]3[O-])cc1 | 20 (≈ 65.1 µM) | 26.2 (≈ 85.3 µM) | 20 (≈ 65.1 µM) | 26.2 (≈ 85.3 µM) | 20 (≈ 65.1 µM) | 26.2 (≈ 85.3 µM) |  |  | 
7 | CN(C)c1ccc(C(=O)N/N=C/c2ccc3c(c2)no[n+]3[O-])cc1 | > 80 |  | > 80 |  | > 80 |  |  |  | 
8 | CC1(C)S[C@@H]2[C@H](NC(=O)[C@H](N)c3ccccc3)C(=O)N2[C@H]1C(=O)O [AMPICILLIN] |  |  |  |  |  |  | 0.1 (≈ 0.286 µM) |  | 
9 | O=C(N/N=C/c1ccc2c(c1)no[n+]2[O-])c1ccc(C(F)(F)F)cc1 | 10 (≈ 28.6 µM) | 13.1 (≈ 37.4 µM) | 10 (≈ 28.6 µM) | 13.1 (≈ 37.4 µM) | 10 (≈ 28.6 µM) | 13.1 (≈ 37.4 µM) |  |  | 
10 | O=C(N/N=C/c1ccc2c(c1)no[n+]2[O-])c1ccc(F)cc1 | 10 (≈ 33.3 µM) | 14.6 (≈ 48.6 µM) | 10 (≈ 33.3 µM) | 14.6 (≈ 48.6 µM) | 10 (≈ 33.3 µM) | 14.6 (≈ 48.6 µM) |  |  | 
11 | O=C(N[C@H](CO)[C@H](O)c1ccc([N+](=O)[O-])cc1)C(Cl)Cl [CHLORAMPHENICOL] |  |  |  |  |  |  | 2 (≈ 6.19 µM) | 32 (≈ 99 µM) | 32 (≈ 99 µM)
12 | O=C(N/N=C/c1ccc2c(c1)no[n+]2[O-])c1ccccc1 | 10 (≈ 35.4 µM) | 16.2 (≈ 57.4 µM) | 10 (≈ 35.4 µM) | 16.2 (≈ 57.4 µM) | 10 (≈ 35.4 µM) | 16.2 (≈ 57.4 µM) |  |  | 
13 | O=C(N/N=C/c1ccc2c(c1)no[n+]2[O-])c1ccc(O)cc1 | 20 (≈ 67.1 µM) | 26.2 (≈ 87.8 µM) | 20 (≈ 67.1 µM) | 26.2 (≈ 87.8 µM) | 20 (≈ 67.1 µM) | 26.2 (≈ 87.8 µM) |  |  | 
14 | COc1ccc(C(=O)N/N=C/c2ccc3c(c2)no[n+]3[O-])cc1 | 10 (≈ 32 µM) | 16.2 (≈ 51.9 µM) | 10 (≈ 32 µM) | 16.2 (≈ 51.9 µM) | 10 (≈ 32 µM) | 16.2 (≈ 51.9 µM) |  |  | 
15 | NS(=O)(=O)c1ccc(C(=O)N/N=C/c2ccc3c(c2)no[n+]3[O-])cc1 | > 80 |  | > 80 |  | > 80 |  |  |  | 
16 | CC(=O)c1ccc(C(=O)N/N=C/c2ccc3c(c2)no[n+]3[O-])cc1 | 20 (≈ 61.7 µM) | 21.2 (≈ 65.4 µM) | 20 (≈ 61.7 µM) | 21.2 (≈ 65.4 µM) | 20 (≈ 61.7 µM) | 21.2 (≈ 65.4 µM) |  |  | 
